Screening results from PubChem.
In the library only some 8.2% were active in any assay of this set; here they are far more common.
D1 allo mod: allosterically modulates the human D1 dopamine receptor; 58,000 tested, 5.9% active; B-score at 10 µM; P21728; HEK293 D1, CRE-luciferase, dopamine EC30 potentiation; actives deviate in either direction;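 active means luminescence count or its row- and column-corrected plate score outside the 99.7% band of the plate's sample wells, on either side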
RORa activator: activates the human nuclear receptor RORA | P35398 | CHO-K1 Gal4-RORA LBD luciferase reporter, luminescence; percent increase over mock-subtracted basal signal | activation, % at 10 µM | 65,000 tested, 1.5% active | AID 560;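 active means activation above the mean of all tested compounds plus 3 SD, cut at about 49% in these data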
HePTP inhibitor: inhibitors of human HePTP phosphatase; P35236; recombinant HePTP phosphatase activity, OD absorbance; inhibition, % at 20 µM; 110,000 tested, 0.64% active; in the data active means inhibition above about 50%
SF1 activator: activators of human nuclear receptor SF-1; Q13285; CHO-K1 Gal4-SF-1 LBD luciferase reporter; % increase over DMSO SF-1-specific signal; activation, % at 10 µM; 65,000 tested, 1.9% active; AID 522;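 active means activation above the mean activation of all tested compounds plus 3 SD, cut at about 50% in these data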
Target sequence (Q13285 whole entry, looked up, the tested form may be a part): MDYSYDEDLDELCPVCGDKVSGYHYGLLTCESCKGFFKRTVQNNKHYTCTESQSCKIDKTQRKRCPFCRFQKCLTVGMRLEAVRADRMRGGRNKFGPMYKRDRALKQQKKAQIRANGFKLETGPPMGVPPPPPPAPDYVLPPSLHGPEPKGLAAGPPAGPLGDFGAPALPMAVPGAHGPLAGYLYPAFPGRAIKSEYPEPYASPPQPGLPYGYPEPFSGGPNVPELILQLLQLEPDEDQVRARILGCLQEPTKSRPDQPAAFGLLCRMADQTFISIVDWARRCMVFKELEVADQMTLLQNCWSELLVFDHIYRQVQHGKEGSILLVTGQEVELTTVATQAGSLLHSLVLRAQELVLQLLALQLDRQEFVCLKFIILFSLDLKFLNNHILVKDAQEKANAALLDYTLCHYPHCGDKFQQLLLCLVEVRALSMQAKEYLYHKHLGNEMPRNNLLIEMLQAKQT
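Test system: CHO-K1 cells co-transfected with Gal4 DBD–human SF-1 LBD, 5xGal4 luciferase reporter. Quantity: 4,000 cells per well. Compound: 10 µM only. Incubation: compound added 1 h post-seeding, 20 h exposure at 37 °C, 5% CO2. Detection: SteadyLite luciferase luminescence. Replication: one test per compound.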
M1 antag: antagonists of rat M1 muscarinic receptor. P08482. B-score at 10 µM. CHO-M1 cells, Fluo-4 calcium, ACh EC80 antagonist mode; hits give low values. 64,000 tested, 3.4% active;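 active means calcium fluorescence response, raw or row-and-column corrected B-score, differing from the plate sample mean either way at a set confidence level, mostly lower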
M1 agonist: M1 muscarinic receptor agonism; CHO-M1 cells, Fluo-4 calcium fluorescence, agonist mode; hits give high values; B-score at 10 µM; 64,000 tested, 3% active;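 active means fluorescence rise, raw or as B-score row- and column-corrected plate score, outside the 99.7% band of its plate's samples, either direction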
A number is an active result; . = inactive; / = no result given.

SMILES | D1 allo mod | RORa activator | HePTP inhibitor | SF1 activator | M1 antag | M1 agonist
Cc1cc(C)nc(SC2=CS(=O)(=O)c3ccccc32)n1 | . | . | . | . | . | .
CC(=O)N(C)c1ccc(NC(=O)c2ccco2)cc1 | . | . | . | 49.9 | . | .
O=C(O)CCN1C(=O)/C(=C2\C(=O)N(Cc3ccccc3Cl)c3ccccc32)SC1=S | / | / | 102.0 | / | / | /
Cc1ccc(NC2=C(Cl)C(=O)N(c3ccc(Br)cc3)C2=O)c(C)c1 | / | / | . | / | / | /
Nc1ncnc2c1ncn2[C@@H]1O[C@H](CO)[C@@H](O)[C@H]1O | . | . | . | . | . | 12.8
COc1ccc(-c2nc(C(N)=O)c3[nH]c(=O)n(-c4ccccc4OC)c3n2)c(OC)c1 | . | . | . | . | . | .
COC(=O)Cn1c(C)nc2c(sc3nc(C)cc(C)c32)c1=O | . | . | . | 50.1 | . | .
Cc1ccc2c(c1)c1ncnc(N3CCOCC3)c1n2C | . | . | . | . | . | .
CCCC1C2C(=O)N(c3ccccc3OC)C(=O)C2ON1c1ccccc1 (stereo not given) | . | . | . | . | . | .
COc1ccccc1NC=C1C(=O)OC2(CCCCC2)OC1=O | -6.87 | . | . | . | . | .
CN(C)c1nc(N)nc(-c2cccnc2)n1 | 4.61 | . | . | . | . | .
CCOC(=O)C1=C(C)NC(=O)NC1c1ccsc1 (stereo not given) | / | / | 103.9 | / | / | /
Nc1ccccc1SCc1cn2ccccc2n1 | . | 49.3 | / | . | . | .
C=CCSc1nncn1/N=C/c1ccc(OC)cc1 | . | 90.8 | . | 83.3 | . | .
O=C(CSc1ccc2nnc(-c3cccnc3)n2n1)N1CCc2ccccc21 | . | . | . | . | . | -2.91
O=C(CN1CCOCC1)Nc1c2c(nc3ccccc13)N(Cc1ccccc1)CC2 | . | . | . | . | . | .
Cc1ccc(OCc2nc(-c3ccccc3)no2)c(C)c1 | . | . | . | 58.8 | . | .
Cn1c(-c2ccc(-c3nc4cnccc4n3C)cc2)nc2cnccc21 | / | / | . | / | / | /
CC1CCc2nc(NC(=O)c3ccco3)sc2C1 (stereo not given) | -7.5 | . | . | . | . | .
COc1cc(OC)cc(-c2nc3nc(C)c(CCC(=O)O)c(C)n3n2)c1 | . | . | . | . | . | .
O=S1(=O)C=C(Sc2nc3ccccc3s2)c2ccccc21 | -3.7 | . | . | . | . | .
CCc1ccc(NC(=O)CSc2nc3cc(C(=O)OC)ccc3c(=O)n2Cc2ccco2)cc1 | . | . | . | . | . | .
OCCN(CCO)c1ncnc2c1sc1nc(N3CCOCC3)c3c(c12)CCCC3 | / | . | . | . | . | .
O=C(COc1ccc(-n2cnnn2)cc1)NC(=O)NCc1ccccc1 | -4.42 | . | . | . | . | .
CCOc1cccc(C(=O)Nc2cc3nn(-c4ccc(C)cc4)nc3cc2C)c1 | / | / | . | / | / | /
SMILES | D1 allo mod | RORa activator | HePTP inhibitor | SF1 activator | M1 antag | M1 agonist
CCOC(=O)c1ccc(NC(=O)CSc2nc3c(c(=O)n2CC)SC(C)C3)cc1 (stereo not given) | . | . | . | . | . | .
COc1ccc2[nH]c(=O)c(CN(Cc3nnnn3Cc3ccccc3)CC3CCCO3)cc2c1 (stereo not given) | / | . | . | . | . | .
NC(=O)c1cc(NC(=O)COc2ccc(F)cc2)cc(C(N)=O)c1 | / | / | . | / | / | /
CCCc1ccc(-c2ccc(F)c(N)c2)nc1 | -7.4 | . | . | . | . | .
Cc1cc(C)n2nc(SCC3COc4ccccc4O3)nc2n1 (stereo not given) | . | . | . | 55 | . | .
CCOC(=O)C(C)Sc1ncnc2c1nnn2-c1ccc(F)cc1 (stereo not given) | . | . | . | . | . | .
NS(=O)(=O)c1ccc(CCNC(=O)C2CCCN2C(=O)OCc2ccccc2)cc1 (stereo not given) | . | . | / | . | . | .
CC1CCCCN1CCNC(=O)CN1C(=O)COc2ccccc21 (stereo not given) | -3.51 | . | . | . | . | .
CC(C)c1ccc(/C=C2/C(=O)NN(c3ccc(F)cc3)C2=O)cc1 | / | / | . | / | / | /
Cn1c(=O)n(Cc2ccccc2F)c2ccccc21 | . | . | . | . | . | .
CCOC(=O)c1sc(NC(=O)c2ccc(OCC)c(Cl)c2)nc1C | / | / | . | / | / | /
COc1ccc(C(=O)Nc2nc3cc(OC)c(OC)cc3c(=O)[nH]2)cc1 | . | . | . | . | 10 | .
COC(=O)CC(=O)Cc1nc(N)nc(Nc2ccc(C)c(C)c2)n1 | -5.45 | . | . | . | . | .
O=C(/C=C/c1ccco1)Nc1ccccc1[N+](=O)[O-] | / | / | 83.9 | / | / | /
COC(=O)c1ccc(CSc2nnnn2Cc2ccccc2)cc1 | . | . | . | . | . | .
O=C(O)c1cc2nc3c(c(C(F)(F)F)n2n1)CCc1ccccc1-3 | -4.5 | . | . | . | . | .
Fc1ccc(Cc2nnc(-c3cccs3)o2)cc1 | . | 63.4 | . | . | . | .
COc1ccc(O)c(C(=O)c2cc(C#N)c(=O)n(CCN3CCOCC3)c2)c1 | . | . | . | . | . | .
COc1ccc(Br)cc1/C=C1\SC(N2CCCC2)=NC1=O | / | / | . | / | / | /
O=C(Nc1ccc(-c2cn3ccsc3n2)cc1)c1ccc(F)c(S(=O)(=O)N2CCOCC2)c1 | / | . | . | 57 | . | .
CCOC(=O)CSc1nc2ccccc2c(=O)n1CC1CCCO1 (stereo not given) | / | . | . | . | . | .
CCCC(=O)Nc1ccc(-c2nc3cc(C)ccc3o2)cc1 | -5.1 | . | . | . | . | .
O=C(c1n[nH]c(=O)c2ccccc12)N1CCN(C2c3ccccc3-c3ccccc32)CC1 | . | . | . | . | . | .
Cc1ccc(S(=O)(=O)NCc2ccc(C(=O)N3CCN(c4ccccn4)CC3)cc2)cc1 | / | . | . | . | 2.4 | .
Cc1cc2c(c(=O)n1Cc1ccc3c(c1)OCO3)C(c1cccnc1)C(C#N)=C(N)O2 (stereo not given) | . | . | . | . | . | .
SMILES | D1 allo mod | RORa activator | HePTP inhibitor | SF1 activator | M1 antag | M1 agonist
CCOc1ccc(-c2nc(-c3ccc(OC)c(OC)c3)no2)cc1OCC | . | . | . | . | . | .
Cc1ccnc(NC(=S)NC(=O)/C=C/c2ccccc2)c1 | / | / | . | / | / | /
Cc1ccc(-n2c(C)cc(C=C3C(=O)NC(=S)NC3=O)c2C)cc1C | / | / | . | / | / | /
COc1ccc2c(CC(=O)OCC(=O)Nc3ccc4c(c3)OCO4)coc2c1 | . | . | / | . | . | .
O=c1[nH]c(CSc2nnc(NCCCN3CCOCC3)s2)nc2cc(Cl)ccc12 | . | . | . | . | . | .
OC(COc1c(Br)cc(Br)cc1Br)CN1CCOCC1 (stereo not given) | . | . | . | . | . | .
O=C(CSc1nnc(-c2cccs2)o1)N1CCCCC1 | . | . | . | 63.4 | . | .
O=C(CSc1nnc(-c2ccco2)o1)c1ccc(F)c(F)c1 | . | . | . | . | . | .
CC(C)c1ccc(N2C(=O)NC(=O)/C(=C/c3ccc([N+](=O)[O-])o3)C2=O)cc1 | / | / | 88 | / | / | /
Cc1ccc(NC(=O)CN(C)S(=O)(=O)c2cccc3nsnc23)cc1Cl | . | . | . | . | . | .
O=C(c1cc(-c2ccc(F)cc2)on1)N1CCCC1 | -3.6 | . | . | . | . | .
c1ccc(Nc2ncnc3c2oc2ccccc23)cc1 | . | . | . | 65 | . | .
COc1ccc(C(=O)/C=C/Nc2cccc(C)n2)cc1OC | / | . | . | 87.8 | . | .
CCOC(=O)C(NC(C)=O)(Nc1ccc(S(=O)(=O)Nc2onc(C)c2C)cc1)C(F)(F)F (stereo not given) | -6.95 | . | . | . | . | .
